In data set [1] the test system is Mus musculus. Description: Antinociceptive activity in Swiss Webster mouse assessed as increase in reaction time at 100 mg/kg, ip measured after 3 hrs by tail flick test. Format: functional, organism-based. On the set-up: dose 100 mg/kg. Summed up:
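Mice habituated to restraint cylinder 20 min/day for 5 days; distal 2 cm of tail immersed in 48 ± 0.5 °C water; tail withdrawal latency measured before and after ip dosing (5% DMSO/saline vehicle); 10 s cutoff; n = 6; two-way ANOVA with Bonferroni.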
A general note: Hot-plate and tail-flick tests time the reaction to a heat stimulus.

The subject of data set [2] is Mus musculus. Kind of data set: CNS toxicity in Swiss Webster mouse assessed as effect on motor performance at 100 mg/kg, ip after 40 mins by rotarod test. The data set is classed as organism-based. To be noted: in vivo. On the set-up: dose 100 mg/kg, route intraperitoneal. Summed up:
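Rota-rod test: 3 cm bar at 8 rpm; mice pre-selected 24 h earlier by remaining on bar for two consecutive 120 s periods; placed on rod 40 min after ip dosing; time on bar recorded up to 120 s; n = 6; one-way ANOVA with Tukey.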

The subject of data set [3] is Mus musculus. Description: Antiinflammatory activity in Swiss Webster mouse assessed as reduction in hyperalgesia at 100 mg/kg, ip dosed 40 mins before CFA injection and measured 2 to 6 hrs post CFA stimulus. The data set is classed as functional, organism-based. On the set-up: dose 100 mg/kg. Summed up:
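Male Swiss Webster mice (22−28 g) given drug ip in 5% DMSO/saline (dexamethasone in 10% ethanol/saline) 40 min before 20 μL CFA (1 mg/mL heat-killed M. tuberculosis in paraffin oil/mannide monooleate) sc into right hind paw plantar region. Mechanical threshold by von Frey filaments, up−down method, at 2, 4 and 6 h; n = 6; two-way ANOVA with Bonferroni.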

Data set [4] relates to Mus musculus. Description: Antiinflammatory activity in Swiss Webster mouse assessed as reduction in paw edema at 100 mg/kg, ip dosed 40 mins before CFA injection and measured 2 to 6 hrs post CFA stimulus. Format: functional, organism-based. On the set-up: dose 100 mg/kg. Summed up:
(§1)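 Male Swiss Webster mice, ip pretreatment in 5% DMSO/saline 40 min before intraplantar CFA (20 μL, 1 mg/mL heat-killed M. tuberculosis). Paw volume measured by plethysmometer before and 2, 4, 6 h after CFA; edema expressed as percent increase in paw volume; n = 6 mice/group; two-way ANOVA with Bonferroni.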

The subject of data set [5] is Mus musculus. Description: Antinociceptive activity in Swiss Webster mouse assessed as increase in latency time at 100 mg/kg, ip measured after 0.5 to 2 hrs by hot plate test. Format: functional, organism-based. On the set-up: dose 100 mg/kg. Summed up: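 Hot plate held at 55 ± 1 °C; male Swiss Webster mice; reaction time to hind paw licking or jumping recorded before and after ip dosing (vehicle 5% DMSO in saline); data as difference from baseline; 10 s cutoff; n = 6; two-way ANOVA with Bonferroni.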

Data set [6] has as its system Mus musculus. Kind of data set: CNS toxicity in Swiss Webster mouse assessed as effect on motor performance at 100 mg/kg, ip after 40 mins by open field test. Format: organism-based. On the set-up: dose 100 mg/kg, route intraperitoneal. To be noted: in vivo. Summed up: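 Open-field test 40 min after ip dosing: mice placed singly in 40 × 60 × 50 cm box with 12 floor squares; squares crossed with all four paws counted over 3 min; n = 6; one-way ANOVA with Tukey.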

Data set [7] concerns Mus musculus. Kind of data set: Antinociceptive activity in Swiss Webster mouse assessed as inhibition of formalin-induced late phase pain response at 50 mg/kg, ip dosed 40 mins before formalin injection. On the set-up: dose 50 mg/kg. Format: functional, organism-based. Summed up:
(§2)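 Mice acclimated 30 min in chamber, dosed ip 40 min before sc injection of 20 μL 2.5% formalin into dorsal hind paw; licking time of injected paw scored 0−10 min (early phase) and 10−30 min (late phase); n = 7−10; ANOVA with Tukey.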

The subject of data set [8] is Mus musculus. Kind of data set: Antinociceptive activity in Swiss Webster mouse assessed as inhibition of acetic acid-induced abdominal constrictions at 25 to 100 mg/kg, ip dosed 40 mins before acetic acid injection. Format: functional, organism-based. To be noted: Abdomen. Summed up:
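Male Swiss Webster mice dosed ip (5% DMSO in saline vehicle) 40 min before ip acetic acid 0.8% v/v, 10 mL/kg; writhes (abdominal contraction with hind-limb stretching) counted over 0−30 min; mean writhing score, n = 10 per group; ANOVA with Tukey.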

For data set [9], the system named is Mus musculus. Description: Antinociceptive activity in Swiss Webster mouse assessed as inhibition of formalin-induced early phase pain response at 50 mg/kg, ip dosed 40 mins before formalin injection. On the set-up: dose 50 mg/kg. Format: functional, organism-based. Summed up: as §2
Data set [10] deals with Mus musculus. Kind of data set: Antinociceptive activity in Swiss Webster mouse assessed as inhibition of acetic acid-induced abdominal constrictions at 10 mg/kg, ip dosed 40 mins before acetic acid injection. The data set is classed as functional, organism-based. To be noted: Abdomen. On the set-up: dose 10 mg/kg. Summed up: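 Male Swiss Webster mice dosed ip 40 min before ip acetic acid 0.8% v/v (10 mL/kg). Writhes (abdominal contraction with hind limb stretching) counted 0–30 min after injection in a glass cylinder. Mean writhing scores ± SEM, n = 10 per group; ANOVA with Tukey.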

Data set [11] concerns Mus musculus. Kind of data set: Antinociceptive activity in Swiss Webster mouse assessed as inhibition of formalin-induced late phase pain response at 10 mg/kg, ip dosed 40 mins before formalin injection. On the set-up: dose 10 mg/kg. Format: functional, organism-based. Summed up:
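Mice acclimated 30 min, dosed ip 40 min before 20 μL 2.5% formalin sc into dorsal hind paw. Licking time of injected paw scored 10–30 min (late phase), mirror-aided observation. Mean ± SEM, n = 7−10; ANOVA with Tukey.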

Data set [12] has as its system Mus musculus. Kind of data set: Antinociceptive activity in Swiss Webster mouse assessed as inhibition of formalin-induced late phase pain response at 25 to 100 mg/kg, ip dosed 40 mins before formalin injection. The data set is classed as functional, organism-based. Summed up:
as §2

The subject of data set [13] is Mus musculus. Kind of data set: Antiinflammatory activity in Swiss Webster mouse assessed as reduction in paw edema at 100 mg/kg, ip dosed 40 mins before CFA injection and measured 2 hrs post CFA stimulus. Format: functional, organism-based. On the set-up: dose 100 mg/kg. Summed up: as §1
The subject of data set [14] is Mus musculus. Description: Antiinflammatory activity in Swiss Webster mouse assessed as reduction in hyperalgesia at 2 mg/kg, ip dosed 40 mins before CFA injection and measured 2 to 6 hrs post CFA stimulus. The data set is classed as functional, organism-based. On the set-up: dose 2 mg/kg. Summed up:
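Male Swiss Webster mice (22−28 g) given drug ip (dexamethasone in 10% ethanol in saline) 40 min before 20 μL CFA (1 mg/mL heat-killed M. tuberculosis in paraffin oil/mannide monooleate) sc into right hind paw plantar region. Mechanical threshold by von Frey filaments, up−down method, at 2, 4, 6 h. Mean ± SEM, n = 6; two-way ANOVA with Bonferroni.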

Data set [15] concerns Mus musculus. Kind of data set: Reduction in TNFalpha level in Swiss Webster mouse 2 mg/kg, ip dosed 40 mins before CFA injection and measured 3 hrs post CFA stimulus by ELISA method. Format: functional, organism-based. On the set-up: dose 2 mg/kg. To be noted: at 2 mg/kg. Summed up:
(§3)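 Mice dosed ip (dexamethasone in 10% ethanol in saline) 40 min before intraplantar CFA; paw skin removed under terminal halothane anesthesia, homogenized 100 mg/mL in PBS with 0.4 M NaCl, 0.05% Tween 20 and protease inhibitors, centrifuged 3000g 10 min, supernatant frozen −70 °C; cytokine by ELISA as pg/mL. n = 6; two-way ANOVA with Bonferroni.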
(In general: In an ELISA, binding on a coated surface is turned into a signal by an enzyme label.)

In data set [16] the test system is Mus musculus. Description: Reduction in IL1-beta level in Swiss Webster mouse 2 mg/kg, ip dosed 40 mins before CFA injection and measured 3 hrs post CFA stimulus by ELISA method. Format: functional, organism-based. On the set-up: dose 2 mg/kg. To be noted: at 2 mg/kg. Summed up:
as §3

Data set [17] concerns Mus musculus. Description: Antiinflammatory activity in Swiss Webster mouse assessed as reduction in paw edema at 2 mg/kg, ip dosed 40 mins before CFA injection and measured 2 to 6 hrs post CFA stimulus. On the set-up: dose 2 mg/kg. The data set is classed as functional, organism-based. Summed up:
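Male Swiss Webster mice given drug ip (dexamethasone in 10% ethanol in saline) 40 min before intraplantar CFA (20 μL). Paw volume by plethysmometer before and after CFA, at 2, 4, 6 h; expressed as percent increase in paw volume. Mean ± SEM, n = 6; two-way ANOVA with Bonferroni.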

Active and inactive are the calls of the source.

As to `C[C@]12C(=O)C=CC=C1[C@@H](O)C[C@@H]1[C@@H]2CC[C@@]2(O)C(=O)O[C@@]3(C)[C@H]4C[C@]5(C)[C@@H](CO[C@@]16O[C@]23[C@H]5C6=O)C(=O)O4` [PHYSALIN G], the result in the data set with Mus musculus [1] and in the data set on Mus musculus [5] was Active. Also, the Activity entry in the data set on Mus musculus [2] and in the data set on Mus musculus [6] was “Non-toxic” in each case. In addition, the inhibition result with Mus musculus [3] and in the data set with Mus musculus [4] was “inactive” throughout. Besides, the inhibition result in the data set with Mus musculus [7] and in the data set on Mus musculus [9] was “Active” each time. The inhibition result in the data set with Mus musculus [8] is “Dose-dependent effect”.

Turning to `COc1ccc2c(c1)c(CC(=O)O)c(C)n2C(=O)c1ccc(Cl)cc1`, the inhibition entry in the data set on Mus musculus [10] and in the data set on Mus musculus [11] was “Active” in each case.

For the molecule `C[C@]12C(=O)C=CCC1=CC[C@@H]1[C@@H]2CC[C@]2(O)C(=O)O[C@@]3(C)[C@H]4C[C@]5(C)[C@@H](CO[C@@]16O[C@@]32[C@H]5C6=O)C(=O)O4` [PHYSALIN B], the inhibition result in the data set on Mus musculus [12] and in the data set on Mus musculus [13] was “Active” each time. Moreover, the result in the data set with Mus musculus [1] was Active. For the same molecule, the Activity result in the data set on Mus musculus [2] and with Mus musculus [6] was “Non-toxic” each time. Further, the inhibition result in the data set on Mus musculus [3] is “inactive”. For the same molecule, the inhibition entry in the data set with Mus musculus [8] was “Dose-dependent effect”.

With `C[C@@H]1C[C@H]2[C@@H]3CCC4=CC(=O)C=C[C@]4(C)[C@@]3(F)[C@@H](O)C[C@]2(C)[C@@]1(O)C(=O)CO`, the inhibition entry in the data set with Mus musculus [14], with Mus musculus [15], in the data set on Mus musculus [16] and with Mus musculus [17] was “Active” throughout.
